Screens as filed in PubChem.
TRPC4 inh: TRPC4 (mouse) channel inhibition | Q9QUQ5 | AID 2247 | 300,000 tested, 0.39% active | B-score at 10 µM | HEK293 TRPC4beta/mu-opioid, DAMGO-evoked Fluo4 calcium flux; stronger effect = lower value;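 active = B-score over 3 SD under the library average, no early fluorescence shift, positive overall ratio signal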
Target sequence (Q9QUQ5 whole entry, looked up): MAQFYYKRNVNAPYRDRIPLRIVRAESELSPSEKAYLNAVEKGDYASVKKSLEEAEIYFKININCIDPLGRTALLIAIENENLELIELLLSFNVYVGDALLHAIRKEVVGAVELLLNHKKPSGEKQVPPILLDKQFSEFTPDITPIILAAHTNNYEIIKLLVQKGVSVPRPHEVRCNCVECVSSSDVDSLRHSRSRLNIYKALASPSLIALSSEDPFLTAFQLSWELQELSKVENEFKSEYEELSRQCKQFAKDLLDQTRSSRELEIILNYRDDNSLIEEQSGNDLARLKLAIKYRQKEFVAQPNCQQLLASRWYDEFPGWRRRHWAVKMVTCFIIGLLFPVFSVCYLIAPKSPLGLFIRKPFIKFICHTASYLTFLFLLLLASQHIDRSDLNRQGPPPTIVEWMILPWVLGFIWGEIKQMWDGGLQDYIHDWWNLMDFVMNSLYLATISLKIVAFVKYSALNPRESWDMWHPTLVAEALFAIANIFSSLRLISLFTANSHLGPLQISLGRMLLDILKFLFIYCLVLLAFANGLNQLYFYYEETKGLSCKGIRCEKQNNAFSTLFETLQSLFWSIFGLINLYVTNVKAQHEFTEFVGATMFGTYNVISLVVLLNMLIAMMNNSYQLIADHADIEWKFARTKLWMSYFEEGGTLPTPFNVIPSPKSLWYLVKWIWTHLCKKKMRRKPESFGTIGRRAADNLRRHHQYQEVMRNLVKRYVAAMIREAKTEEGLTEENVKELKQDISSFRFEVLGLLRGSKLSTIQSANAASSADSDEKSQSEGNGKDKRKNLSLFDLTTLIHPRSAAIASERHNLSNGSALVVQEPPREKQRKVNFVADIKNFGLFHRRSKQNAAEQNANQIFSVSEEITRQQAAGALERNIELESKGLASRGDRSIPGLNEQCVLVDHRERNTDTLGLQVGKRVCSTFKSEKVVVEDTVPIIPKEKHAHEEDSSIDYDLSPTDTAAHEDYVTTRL
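Assay system – HEK293 line stably carrying TRPC4beta and mu-opioid receptor · Doses – single dose · Detection – Fluo4 calcium-dye fluorescence, kinetic read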
TRPC4 agonist: TRPC4 (mouse) channel activation; Q9QUQ5; HEK293 TRPC4beta/mu-opioid, Fluo4 calcium fluorescence; stronger effect = higher value; B-score at 10 µM; 310,000 tested, 0.49% active;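 active = B-score above 5 SD of library B-scores, and initial fluorescence ratio not above library mean plus 5 SD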;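 note: positive B-score marks a calcium rise read as TRPC4 activation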
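System – HEK293 cells stably co-expressing mouse TRPC4beta and mu-opioid receptor · Signal – Fluo4 calcium-sensitive dye fluorescence, kinetic, 1 Hz baseline · Benchmarks – buffer (low) and maximal DAMGO (high) · Read-out – B score of integrated fluorescence ratio per well · Incubation – dye loading 45 min room temperature, 110 s kinetic read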
TRPC6 inh: blocks the mouse TRPC6 cation channel; Q61143; HEK293-TRPC6, membrane potential dye, ACh-evoked depolarization; stronger effect = lower value; B-score at 10 µM; 310,000 tested, 1.1% active; AID 2553;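 active = B-score under library mean minus 3 SD, initial fluorescence not abnormally high, positive integrated signal ratio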;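 note: B-score derived from integrated fluorescence ratio over the kinetic read; more negative B-score means stronger inhibition of depolarization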
TRPC6 activator: activates the mouse TRPC6 cation channel; Q61143; 310,000 tested, 0.13% active; B-score at 10 µM; HEK293-TRPC6 membrane potential dye fluorescence; stronger effect = higher value;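 active = B-score of the integrated fluorescence ratio above library mean plus 3 SD, and starting fluorescence ratio within library mean plus 5 SD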;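 note: higher score means more depolarization so channel activation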
TRPC4 potent: allosterically enhances the mouse TRPC4 cation channel; HEK293 TRPC4beta/mu-opioid, DAMGO EC20, Fluo-4 Ca2+ flux; stronger effect = higher value; B-score at 10 µM; 310,000 tested, 0.42% active; AID 2227;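 active = B-score of calcium response area above 5 SD of library B-scores, with initial fluorescence ratio within 5 SD of library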;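 note: B-score of integrated fluorescence ratio over time as area under calcium response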
TRPC4 sel inh 2: second selectivity test of TRPC6 inhibitors: effect on mouse TRPC4. shares compounds with TRPC6 inh. HEK293 TRPC4/MOR, membrane potential dye fluorescence; channel activated by saturating DAMGO dose. inhibition, % at 10 µM. 920 tested, 42% active;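 active = compounds whose fluorescence signal differed from control wells by over 3 SD, either direction, in both duplicate plates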
TRPC4 spec: selectivity of TRPC6 inhibitors: effect on mouse TRPC4; shares compounds with TRPC6 inh; HEK293 TRPC4/mu-opioid, membrane potential fluorescence; activity change, negative = inhibition, % at 10 µM; 920 tested, 61% active; AID 2777;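 active = rise or fall in signal beyond 3 SD of buffer-only wells in both replicate plates, either sign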;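 note: integrated kinetic ratio of fluorescence range over baseline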
HEK293 MPD ctr 2-1: second counter-screen for TRPC6 inhibitors: parental HEK293 cells; shares compounds with TRPC6 inh; parental HEK293 membrane potential dye fluorescence; maximal acetylcholine challenge after compound addition; signal change vs control, % at 10 µM; 920 tested, 31% active; AID 2779;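 active = membrane potential signal moving either way by over 3 SD of the maximum-effect control, in both duplicate plates, meaning non-specific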
HEK293 MPD ctr-1: parental HEK293 nonspecific activity of TRPC6 inhibitors | shares compounds with TRPC6 inh | membrane potential signal change, % at 10 µM | AID 2780 | 920 tested, 60% active | parental HEK293 membrane potential dye fluorescence;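 active = membrane potential signal shifting up or down by more than 3 SD of buffer-only wells, on both duplicate plates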
HEK293 MPD ctr-2: counter-screen for TRPC6 modulators: effect in parental HEK293 cells | AID 488924 | membrane potential dye fluorescence | 2,400 tested, 51% active | shares compounds with TRPC6 inh | membrane potential signal change, % at 10 µM;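 active = membrane potential signal moves up or down beyond 5 SD from buffer-only wells, on both duplicate plates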
HEK293 MPD ctr 2-2: second check of TRPC6 modulator effects in parental HEK293 cells. 2,400 tested, 14% active. shares compounds with TRPC6 inh. membrane potential dye fluorescence; after compound, maximal acetylcholine stimulation. inhibition, % at 10 µM;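 active = membrane potential signal drops by more than 5 SD from the mean control signal, in both duplicate plates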;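 note: plate controls were acetylcholine ECmax control wells for no effect and buffer only wells for full effect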
TRPC4 ctr mod: selectivity of TRPC6 modulators against mouse TRPC4; shares compounds with TRPC6 inh; HEK293 TRPC4/mu-opioid, membrane potential fluorescence; percent change from control (negative = decrease, positive = increase), % at 10 µM; 2,400 tested, 69% active; AID 488927;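 active = membrane potential signal moved up or down beyond 5 SD of buffer control wells, in both duplicate plates, actives on both sides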;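 note: plate controls were assay buffer wells for no effect and DAMGO maximal-effect wells for full effect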
TRPC4 ctr inh 2: mouse TRPC4 off-target activity of TRPC6 modulators, second screen. shares compounds with TRPC6 inh. HEK293 TRPC4/mu-opioid, membrane potential dye fluorescence; stimulated with maximal-effect DAMGO. inhibition, % at 10 µM. 2,400 tested, 55% active. AID 488928;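 active = drop in membrane potential signal beyond 5 SD of the control wells in both duplicate plates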;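 note: TRPC4 counter screen for TRPC6 hits run under conditions tuned for TRPC6 not TRPC4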
TRPC6 inh conf: confirmation of mouse TRPC6 inhibitors. shares compounds with TRPC6 inh. HEK293-TRPC6, membrane potential dye, ACh-evoked depolarization. inhibition, % at 10 µM. 3,300 tested, 43% active. AID 488960;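 active = fluorescence ratio falls more than 5 SD below the full-stimulation control mean, in both duplicate runs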;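 note: integrated fluorescence ratio of peak minus minimum over baseline after agonist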
TRPC6 act conf: confirmation of mouse TRPC6 activators; shares compounds with TRPC6 inh; HEK293-TRPC6 membrane potential dye fluorescence, FDSS; activation, % at 10 µM; 2,800 tested, 11% active; AID 488961;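 active = ratio signal rise beyond 5 SD above unstimulated control wells' mean, seen in both duplicate runs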;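 note: plate controls were buffer EC0 wells for no effect and acetylcholine ECmax response for full effect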
The depositor's hits bear a star. In the library only some 2.3% were active in any assay of this set; here they are far more common.

Results for CCC(=NCCCN(CC)CC)c1c(O)n(-c2ccccc2)c(=O)[nH]c1=O ?
TRPC4 inh: inactive; TRPC4 agonist: inactive; TRPC6 inh: inactive; TRPC6 activator: inactive; TRPC4 potent: inactive

Results for C[N+]1(C)C2CCC1CC(OC(=O)C(CO)c1ccccc1)C2 (centres undefined) ?
TRPC4 inh: inactive; TRPC4 agonist: inactive; TRPC6 inh: -8.5*; TRPC6 activator: inactive; TRPC4 potent: inactive; TRPC4 sel inh 2: inactive; TRPC4 spec: inactive; HEK293 MPD ctr 2-1: -32%*; HEK293 MPD ctr-1: inactive; TRPC6 inh conf: 102%*; TRPC6 act conf: inactive

What do the screens show for `CCOc1ccccc1CNCCc1ccc2c(c1)OCO2`?
TRPC4 inh: inactive; TRPC4 agonist: inactive; TRPC6 inh: inactive; TRPC6 activator: inactive; TRPC4 potent: inactive

Results for CC1CCSP(=O)(Oc2ccccc2)O1 (centres undefined) ?
TRPC4 inh: inactive; TRPC4 agonist: inactive; TRPC6 inh: inactive; TRPC6 activator: inactive; TRPC4 potent: inactive

Results for CCOc1ccccc1CN1C2CCC1CC(c1ccc(C)cc1)C2 (centres undefined) ?
TRPC4 inh: inactive; TRPC4 agonist: inactive; TRPC6 inh: inactive; TRPC6 activator: 16*; TRPC4 potent: inactive; HEK293 MPD ctr-2: 265%*; HEK293 MPD ctr 2-2: inactive; TRPC4 ctr mod: 69%*; TRPC4 ctr inh 2: 58%*; TRPC6 inh conf: inactive; TRPC6 act conf: 108%*

What do the screens show for `CCOC(C(=O)OCCCN(CC)CC)(c1ccccc1)c1ccccc1`?
TRPC4 inh: inactive; TRPC4 agonist: inactive; TRPC6 inh: inactive; TRPC6 activator: inactive; TRPC4 potent: inactive

Results for CCN(CC)CCCOC(=O)C(OC(C)C)(c1ccccc1)c1ccccc1 ?
TRPC4 inh: inactive; TRPC4 agonist: inactive; TRPC6 inh: -9.1*; TRPC6 activator: inactive; TRPC4 potent: inactive; TRPC4 sel inh 2: 66%*; TRPC4 spec: 39%*; HEK293 MPD ctr 2-1: inactive; HEK293 MPD ctr-1: 22%*; TRPC6 inh conf: 57%*

Results for CC[N+]12CCC(CC1)C(C(O)(c1ccccc1)c1ccccc1)C2 (centres undefined) ?
TRPC4 inh: inactive; TRPC4 agonist: inactive; TRPC6 inh: -6*; TRPC6 activator: inactive; TRPC4 potent: inactive; HEK293 MPD ctr-2: inactive; HEK293 MPD ctr 2-2: inactive; TRPC4 ctr mod: inactive; TRPC4 ctr inh 2: inactive; TRPC6 inh conf: 82%*; TRPC6 act conf: inactive

How did C#CC[N+]1(C)[C@@H]2CC(OC(=O)C(CO)c3ccccc3)C[C@H]1C(O)C2 (some centres undefined) do in these assays?
TRPC4 inh: inactive; TRPC4 agonist: inactive; TRPC6 inh: -9.9*; TRPC6 activator: inactive; TRPC4 potent: inactive; TRPC4 sel inh 2: inactive; TRPC4 spec: inactive; HEK293 MPD ctr 2-1: 1.5%*; HEK293 MPD ctr-1: inactive; TRPC6 inh conf: 87%*; TRPC6 act conf: inactive

What do the screens show for `O=[N+]([O-])NC1=NCCN1Cc1ccc(Cl)nc1`?
TRPC4 inh: inactive; TRPC4 agonist: inactive; TRPC6 inh: inactive; TRPC6 activator: inactive; TRPC4 potent: inactive

How did O=[N+]([O-])c1ccccc1CNCCc1c[nH]c2ccccc12 do in these assays?
TRPC4 inh: inactive; TRPC4 agonist: inactive; TRPC6 inh: -5.5*; TRPC6 activator: inactive; TRPC4 potent: inactive; HEK293 MPD ctr-2: inactive; HEK293 MPD ctr 2-2: inactive; TRPC4 ctr mod: inactive; TRPC4 ctr inh 2: 42%*; TRPC6 inh conf: inactive; TRPC6 act conf: inactive

Results for C[N+]1(C)C2CCC1CC(OC(=O)c1ccccc1)C2 (centres undefined) ?
TRPC4 inh: inactive; TRPC4 agonist: inactive; TRPC6 inh: inactive; TRPC6 activator: inactive; TRPC4 potent: inactive

What do the screens show for `CN1[C@@H]2CC[C@H]1CC(OC(=O)C(CO)c1ccccc1)C2` (some centres undefined)?
TRPC4 inh: inactive; TRPC4 agonist: inactive; TRPC6 inh: -6.9*; TRPC6 activator: inactive; TRPC4 potent: inactive; TRPC4 sel inh 2: inactive; TRPC4 spec: inactive; HEK293 MPD ctr 2-1: -18%*; HEK293 MPD ctr-1: inactive; TRPC6 inh conf: 101%*; TRPC6 act conf: inactive

How did CO[C@H]1[C@@H](OC)CC(OC2OC(CO)C(O)C(O)C2O)/C(=C\C#N)[C@@H]1O (some centres undefined) do in these assays?
TRPC4 inh: inactive; TRPC4 agonist: inactive; TRPC6 inh: inactive; TRPC6 activator: inactive; TRPC4 potent: inactive

Results for COCCOC(=O)c1c(C)oc2ccc(OC(=O)N(C)C)cc12 ?
TRPC4 inh: inactive; TRPC4 agonist: inactive; TRPC6 inh: inactive; TRPC6 activator: inactive; TRPC4 potent: inactive

Results for CCN1CC2([N+](=O)[O-])CC=C(Cl)C([N+](=O)[O-])(C1)C2 (centres undefined) ?
TRPC4 inh: inactive; TRPC4 agonist: inactive; TRPC6 inh: inactive; TRPC6 activator: inactive; TRPC4 potent: inactive
